Laboratory results reported in ChEMBL document CHEMBL4229485, “The design, synthesis, and evaluation of organic dithienopyrrole-based D-π-A dyes for use as sensitizers in photodynamic therapy” (Bioorg Med Chem Lett, 2018).
The source made the active and inactive calls. The rule behind the calls is not given here.

Assays:
[1] = Dark toxicity in human HeLa cells assessed as reduction in cell viability after 48 hrs by MTT assay; assay type: cell-based
[2] = Drug uptake in cytoplasm of human HeLa cells at 10 uM after 1 hr by Hoechst 33342 staining based confocal microscopic method; assay type: ADME, subcellular
[3] = Drug uptake in nucleus of human HeLa cells at 10 uM after 1 hr by Hoechst 33342 staining based confocal microscopic method; assay type: ADME, subcellular
[4] = Dark toxicity in HEK293 cells assessed as inhibition of cell viability at 10 uM measured after 48 hrs by MTT assay relative to control; assay type: cell-based; settings: human, read-out: INH
[5] = Induction of oxidative damage to human serum albumin assessed as oxidation of tryptophan residue at 10 uM after 15 to 45 mins in presence of ROS quencher L-ascorbic acid by fluorescence assay; assay type: functional
Summary of the method: (§1)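 Sensitizer (10 µM) and HSA (20 µM) in PBS were irradiated with white LED light (420–750 nm, 8.0 ± 0.5 mW/cm2). Photo-oxidation of HSA's single tryptophan was followed as the loss of its intrinsic fluorescence at around 350 nm.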

[6] = Induction of oxidative damage to human serum albumin assessed as oxidation of tryptophan residue at 10 uM after 15 to 45 mins by fluorescence assay; assay type: functional; summary of the method: as §1
HeLa [7] = assay: Phototoxicity in human HeLa cells assessed as reduction in cell viability preincubated for 1 hr followed by LED light irradiation for 60 mins measured after 48 hrs by MTT assay; assay type: functional, cell-based; settings: light or radiation study
Summary of the method: (§2)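 HeLa cells were treated with the sensitizer and photo-irradiated. IC50 is the sensitizer concentration that reduced viability by 50%, read from semi-logarithmic dose-response plots.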

HEK293 = assay: Phototoxicity in HEK293 cells assessed as reduction in cell viability preincubated for 1 hr followed by LED light irradiation for 15 mins measured after 48 hrs by MTT assay; assay type: functional, cell-based; settings: Homo sapiens, HEK293, light or radiation study
HeLa [8] = assay: Phototoxicity in human HeLa cells assessed as reduction in cell viability preincubated for 1 hr followed by LED light irradiation for 15 mins measured after 48 hrs by MTT assay; assay type: functional, cell-based; settings: light or radiation study; summary of the method: as §2
[9] = Dark toxicity in HEK293 cells assessed as reduction in cell viability measured after 48 hrs by MTT assay; assay type: cell-based; settings: human

| Structure (SMILES) | IC50 [1] [µM] | Activity [6] | IC50 (HeLa [8]) [µM] | other results |
| --- | --- | --- | --- | --- |
| COc1ccc(-c2cc3c(s2)c2sc(-c4ccc(/C=C(\C#N)C(=O)O)s4)cc2n3C(C)(C)C)cc1 | 43.4 | Active | 0.19 | Drug uptake [2]: Active; Drug uptake [3]: Active; cytotoxicity at 48 h, 10 µM [4]: 7%; Activity [5]: Active; IC50 (HeLa [7]): 0.063 µM; IC50 (HEK293): 0.043 µM; IC50 at 48 h [9]: > 10 µM |
| CC(C)(C)n1c2cc(-c3ccc(N(c4ccccc4)c4ccccc4)cc3)sc2c2sc(-c3ccc(C=O)s3)cc21 | 67 | inactive | 45 |  |
| CC(C)(C)n1c2cc(-c3ccc(N(c4ccccc4)c4ccccc4)cc3)sc2c2sc(-c3ccc(/C=C4\SC(=S)N(CC(=O)O)C4=O)s3)cc21 | 60.2 | inactive | 17.1 |  |
| CC(C)(C)n1c2cc(-c3ccc(N(c4ccccc4)c4ccccc4)cc3)sc2c2sc(-c3ccc(/C=C(\C#N)C(=O)O)s3)cc21 | > 100 | inactive | > 100 |  |
| COc1ccc(-c2cc3c(s2)c2sc(-c4ccc(C=O)s4)cc2n3C(C)(C)C)cc1 | 68.6 | inactive | 3.8 |  |
| COc1ccc(-c2cc3c(s2)c2sc(-c4ccc(/C=C5\SC(=S)N(CC(=O)O)C5=O)s4)cc2n3C(C)(C)C)cc1 | 63.9 | inactive | 5.7 |  |
| CN(C)c1ccc(-c2cc3c(s2)c2sc(-c4ccc(/C=C(\C#N)C(=O)O)s4)cc2n3C(C)(C)C)cc1 | 15.5 | Active | 0.6 |  |
| CN(C)c1ccc(-c2cc3c(s2)c2sc(-c4ccc(/C=C5\SC(=S)N(CC(=O)O)C5=O)s4)cc2n3C(C)(C)C)cc1 | > 100 | inactive | 12.1 |  |
| CCCCN1C(=O)C(=C/C=C/C=C2\Oc3ccccc3N2CCCS(=O)(=O)O)C(=O)N(CCCC)C1=S | > 100 |  | 16 |  |
| CN(C)c1ccc(-c2cc3c(s2)c2sc(-c4ccc(/C=C(\C#N)C(N)=O)s4)cc2n3C(C)(C)C)cc1 | 54 | inactive | 5 |  |
| C=CC1=C(C)c2cc3[nH]c(cc4nc(cc5[nH]c(cc1n2)c(C)c5C=C)C(C)=C4CCC(=O)O)c(CCC(=O)O)c3C | 12.5 |  | 0.75 |  |
| CN(C)c1ccc(-c2cc3c(s2)c2sc(-c4ccc(C=O)s4)cc2n3C(C)(C)C)cc1 | > 10 | inactive | 2.5 |  |
| N#C/C(=C\c1ccc(-c2ccc(-c3ccc(N(c4ccccc4)c4ccccc4)cc3)s2)s1)C(=O)O | 21.9 |  | 0.21 | cytotoxicity at 48 h, 10 µM [4]: 32%; IC50 (HEK293): 0.16 µM; IC50 at 48 h [9]: > 10 µM |
| CC(C)(C)n1c2cc(-c3ccc(N(c4ccccc4)c4ccccc4)cc3)sc2c2sc(-c3ccc(/C=C(\C#N)C(N)=O)s3)cc21 | > 100 | inactive | > 100 |  |
| COc1ccc(-c2cc3c(s2)c2sc(-c4ccc(/C=C(\C#N)C(N)=O)s4)cc2n3C(C)(C)C)cc1 | 15.7 | Active | 0.56 |  |
| COc1ccc(-c2cc3c(s2)c2sc(-c4ccc(/C=C5\C(=O)N(CCO)C(=O)C(C#N)=C5C)s4)cc2n3C(C)(C)C)cc1 | 60 |  | 15.9 |  |
